Results published in ChEMBL document CHEMBL4616723, “Discovery of Antibacterials That Inhibit Bacterial RNA Polymerase Interactions with Sigma Factors” (J Med Chem, 2020).
Converted amounts (≈) assume the structure as drawn. The source made the active and inactive calls. The calls are words filed in the database; no cut-off is given here.

Tests used:
Enterobacter cloacae = experiment: Antibacterial activity against Enterobacter cloacae ATCC 13047 after 20 hrs by CLSI based-broth microdilution method; assay type: functional; conditions: subsp. cloacae ATCC 13047, 20 h
Acinetobacter baumannii = experiment: Antibacterial activity against Acinetobacter baumannii ATCC 19606 after 20 hrs by CLSI based-broth microdilution method; assay type: functional; conditions: ATCC 19606 = CIP 70.34 = JCM 6841, 20 h
Pseudomonas aeruginosa = experiment: Antibacterial activity against Pseudomonas aeruginosa ATCC 27853 after 20 hrs by CLSI based-broth microdilution method; assay type: functional; conditions: ATCC 27853, 20 h
Klebsiella pneumoniae = experiment: Antibacterial activity against Klebsiella pneumoniae ATCC 700603 after 20 hrs by CLSI based-broth microdilution method; assay type: functional; conditions: ATCC 700603, 20 h
Streptococcus pneumoniae [1] = experiment: Antibacterial activity against Streptococcus pneumoniae ATCC 49619 after 20 hrs by CLSI based-broth microdilution method; assay type: functional; conditions: ATCC 49619, 20 h
Escherichia coli = experiment: Antibacterial activity against Escherichia coli ATCC 25922 after 20 hrs by CLSI based-broth microdilution method; assay type: functional; conditions: ATCC 25922, 20 h
Streptococcus agalactiae = experiment: Antibacterial activity against Streptococcus agalactiae ATCC 12386 after 20 hrs by CLSI based-broth microdilution method; assay type: functional; conditions: ATCC 12386, 20 h
Staphylococcus aureus [2] = experiment: Antibacterial activity against Staphylococcus aureus ATCC 29213 after 20 hrs by CLSI based-broth microdilution method; assay type: functional; conditions: ATCC 29213, 20 h
Streptococcus pyogenes = experiment: Antibacterial activity against Streptococcus pyogenes ATCC 19615 after 20 hrs by CLSI based-broth microdilution method; assay type: functional; conditions: ATCC 19615, 20 h
[3] = test system: Staphylococcus saprophyticus; experiment: Antibacterial activity against Staphylococcus saprophyticus ATCC 15305 after 20 hrs by CLSI based-broth microdilution method; assay type: functional; conditions: subsp. saprophyticus ATCC 15305, 20 h
Enterococcus faecalis = experiment: Antibacterial activity against Enterococcus faecalis ATCC 19433 after 20 hrs by CLSI based-broth microdilution method; assay type: functional; conditions: ATCC 19433, 20 h
[4] = test system: Staphylococcus epidermidis; experiment: Antibacterial activity against Staphylococcus epidermidis ATCC 12228 after 20 hrs by CLSI based-broth microdilution method; assay type: functional; conditions: ATCC 12228, 20 h
Staphylococcus aureus [5] = experiment: Antibacterial activity against Staphylococcus aureus ATCC 25923 after 20 hrs by CLSI based-broth microdilution method; assay type: functional; conditions: ATCC 25923, 20 h
Streptococcus pneumoniae [6] = experiment: Antibacterial activity against Streptococcus pneumoniae ATCC 49619 assessed as reduction in pneumolysin release at 0.25 to 0.5 times MIC incubated for 16 to 20 hrs by Western blot analysis; assay type: functional, organism-based
Method in brief: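 Overnight static culture in brain–heart infusion broth, with or without serially diluted compound; rifampicin and ceftriaxone controls at twofold dilutions from 2 to 0.002 μg/mL; untreated control. […] Western blot probed with rabbit polyclonal anti-pneumolysin (1:1000) and HRP anti-rabbit secondary, ECL chemiluminescence; band intensity normalized to untreated control.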

## O=C(O)c1ccccc1C(=O)c1ccc(NCc2ccccc2F)c([N+](=O)[O-])c1
Enterobacter cloacae
  MIC: > 256 µg/mL
Acinetobacter baumannii
  MIC: > 256 µg/mL
Pseudomonas aeruginosa
  MIC: > 256 µg/mL
Klebsiella pneumoniae
  MIC: > 256 µg/mL
Streptococcus pneumoniae [1]
  MIC: 256 µg/mL (≈ 649 µM)
Escherichia coli
  MIC: > 256 µg/mL

## Nc1cc(C(=O)c2ccccc2C(=O)O)ccc1Sc1ccc(Cl)c(Cl)c1
Enterobacter cloacae
  MIC: > 256 µg/mL
Acinetobacter baumannii
  MIC: > 256 µg/mL
Pseudomonas aeruginosa
  MIC: > 256 µg/mL
Klebsiella pneumoniae
  MIC: > 256 µg/mL
Streptococcus pneumoniae [1]
  MIC: 32 µg/mL (≈ 76.5 µM)
Escherichia coli
  MIC: > 256 µg/mL

## N#Cc1ccccc1NCc1ccc(Sc2ccc(Cl)c(Cl)c2)c([N+](=O)[O-])c1
Enterobacter cloacae
  MIC: > 256 µg/mL
Acinetobacter baumannii
  MIC: > 256 µg/mL
Pseudomonas aeruginosa
  MIC: > 256 µg/mL
Klebsiella pneumoniae
  MIC: > 256 µg/mL
Streptococcus pneumoniae [1]
  MIC: > 256 µg/mL
Escherichia coli
  MIC: > 256 µg/mL

## O=C(O)c1ccccc1C(=O)c1ccc(N2CCCCC2)c([N+](=O)[O-])c1
Enterobacter cloacae
  MIC: > 256 µg/mL
Acinetobacter baumannii
  MIC: > 256 µg/mL
Pseudomonas aeruginosa
  MIC: > 256 µg/mL
Klebsiella pneumoniae
  MIC: > 256 µg/mL
Streptococcus pneumoniae [1]
  MIC: 256 µg/mL (≈ 722 µM)
Escherichia coli
  MIC: > 256 µg/mL

## Nc1ccccc1Sc1ccc(C(=O)Nc2ccccc2C(=O)O)cc1[N+](=O)[O-]
Enterobacter cloacae
  MIC: > 256 µg/mL
Acinetobacter baumannii
  MIC: > 256 µg/mL
Pseudomonas aeruginosa
  MIC: > 256 µg/mL
Klebsiella pneumoniae
  MIC: > 256 µg/mL
Streptococcus pneumoniae [1]
  MIC: 64 µg/mL (≈ 156 µM)
Escherichia coli
  MIC: > 256 µg/mL

## CC(C)(C)c1cccc(Nc2ccc(C(=O)c3ccccc3C(=O)O)cc2[N+](=O)[O-])c1
Enterobacter cloacae
  MIC: > 256 µg/mL
Acinetobacter baumannii
  MIC: > 256 µg/mL
Pseudomonas aeruginosa
  MIC: > 256 µg/mL
Klebsiella pneumoniae
  MIC: > 256 µg/mL
Streptococcus pneumoniae [1]
  MIC: 256 µg/mL (≈ 612 µM)
Escherichia coli
  MIC: > 256 µg/mL

## O=C(O)c1ccc(F)c(NCc2ccc(Sc3ccc(Cl)c(Cl)c3)c([N+](=O)[O-])c2)c1
Enterobacter cloacae
  MIC: > 256 µg/mL
Acinetobacter baumannii
  MIC: > 256 µg/mL
Pseudomonas aeruginosa
  MIC: > 256 µg/mL
Klebsiella pneumoniae
  MIC: > 256 µg/mL
Streptococcus pneumoniae [1]
  MIC: > 256 µg/mL
Escherichia coli
  MIC: > 256 µg/mL

## Cc1occc1Sc1ccc(C(=O)c2ccccc2C(=O)O)cc1[N+](=O)[O-]
Enterobacter cloacae
  MIC: > 256 µg/mL
Acinetobacter baumannii
  MIC: > 256 µg/mL
Pseudomonas aeruginosa
  MIC: > 256 µg/mL
Klebsiella pneumoniae
  MIC: > 256 µg/mL
Streptococcus pneumoniae [1]
  MIC: 256 µg/mL (≈ 668 µM)
Escherichia coli
  MIC: > 256 µg/mL

## Nc1ccccc1Sc1ccc(C(=O)c2ccccc2C(=O)O)cc1[N+](=O)[O-]
Streptococcus agalactiae
  MIC: > 256 µg/mL
Staphylococcus aureus [2]
  MIC: > 256 µg/mL
Streptococcus pyogenes
  MIC: 256 µg/mL (≈ 649 µM)
[3]
  MIC: 256 µg/mL (≈ 649 µM)
Enterobacter cloacae
  MIC: > 256 µg/mL
Acinetobacter baumannii
  MIC: > 256 µg/mL
Enterococcus faecalis
  MIC: 256 µg/mL (≈ 649 µM)
Pseudomonas aeruginosa
  MIC: > 256 µg/mL
Klebsiella pneumoniae
  MIC: > 256 µg/mL
[4]
  MIC: > 256 µg/mL
Staphylococcus aureus [5]
  MIC: > 256 µg/mL
Escherichia coli
  MIC: > 256 µg/mL

## O=C(O)c1ccccc1C(=O)c1ccc(N2CCOCC2)c([N+](=O)[O-])c1
Enterobacter cloacae
  MIC: > 256 µg/mL
Acinetobacter baumannii
  MIC: > 256 µg/mL
Pseudomonas aeruginosa
  MIC: > 256 µg/mL
Klebsiella pneumoniae
  MIC: > 256 µg/mL
Streptococcus pneumoniae [1]
  MIC: > 256 µg/mL
Escherichia coli
  MIC: > 256 µg/mL

## Nc1ccccc1Nc1ccc(C(=O)c2ccccc2C(=O)O)cc1[N+](=O)[O-]
Enterobacter cloacae
  MIC: > 256 µg/mL
Acinetobacter baumannii
  MIC: > 256 µg/mL
Pseudomonas aeruginosa
  MIC: > 256 µg/mL
Klebsiella pneumoniae
  MIC: > 256 µg/mL
Streptococcus pneumoniae [1]
  MIC: > 256 µg/mL
Escherichia coli
  MIC: > 256 µg/mL

## O=C(O)c1ccccc1C(=O)c1ccc(Nc2cccc3cccnc23)c([N+](=O)[O-])c1
Enterobacter cloacae
  MIC: > 256 µg/mL
Acinetobacter baumannii
  MIC: > 256 µg/mL
Pseudomonas aeruginosa
  MIC: > 256 µg/mL
Klebsiella pneumoniae
  MIC: > 256 µg/mL
Streptococcus pneumoniae [1]
  MIC: > 256 µg/mL
Escherichia coli
  MIC: > 256 µg/mL

## CO/N=C(\C(=O)N[C@@H]1C(=O)N2C(C(=O)O)=C(CSc3nc(=O)c(O)nn3C)CS[C@H]12)c1csc(N)n1
Streptococcus pneumoniae [6]
  Activity: inactive
